The values below come from PubChem BioAssay.

Assay [1] is described as follows: reducers of endogenous Her2 protein level, primary screen, SKBR3 breast tumor cells, AlphaScreen, ATP viability (AID 461).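 As to Her2 level: lower value means less Her2 protein in the cells.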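 As to viability: percent of carrier control wells set as 100% viability.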 To be noted: 18-24 h, measured here: SKBR3 viability, ATP luminescence, at 10 µM. Background: In Alpha technology, singlet oxygen from a donor bead excites a nearby acceptor bead.
Assay [2] concerns the target Receptor tyrosine-protein kinase erbB-2 (Homo sapiens) (UniProt P04626). Described as above. To be noted: 18-24 h, at 10 µM, stronger effect = lower value.
Assay [3] in a line: SK-BR-3 cell growth inhibitors, pilot screen, 24 h, human (AID 572;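 active = viability at or below 10% of carrier control in both of two separate runs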;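 also: compound exposure lasted between 18 and 24 h rather than exactly 24 h; 100% = carrier-treated control wells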). To be noted: SK-BR-3 viability, CellTiter-Glo luminescence, at 10 µM, stronger effect = lower value.
Assay [4] in a line: HUVEC growth inhibition – cell-based, human, primary screen (AID 575;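 active = viability at or below 30% in both replicate assays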;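 also: 100% = median of untreated cell wells with 0.1% DMSO on each plate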). To be noted: HUVEC proliferation, CellTiter-Glo luminescence, 72 h; at 10 µM; stronger effect = lower value. The method in brief:
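Test system: primary human umbilical vein endothelial cells; medium: endothelial basal medium with 2% FBS plus growth supplements; dosing: 10 µM compound only; times: 72 h treatment at 37 °C; signal: CTG luminescence; read-out: % viability relative to median vehicle-well signal on each plate; control set: vehicle and MePR control wells; plate: 384-well, collagen-coated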
Background: Cellular ATP, detected with luciferase, serves as a proxy for viable cell number.

Assay [5] can be described thus: growth inhibitors of H69AR lung tumor, primary screen, human, duplicate replicates (AID 580;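 active = viability at or under a set limit in both replicates, limit being median viability minus 3 SD, cut at about 48% in these data, passing the limit was not always enough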;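 also: 100% = mean luminescence of untreated wells and 0% = no signal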). To be noted: H69AR lung tumor cells viability, ATP luminescence, 72 h; at 10 µM; stronger effect = lower value.
The nature of assay [6]: reversal of MRP1-mediated doxorubicin resistance, pilot screen, H69AR cells, doxorubicin co-treatment (AID 601;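 active = viability loss from added drug above about 55%, and viability with drug at most 40%, in both replicates, limit read from the data, passing the limit was not always enough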). To be noted: CellTiter-Glo, 72 h, at 10 µM; for differential viability (reversal): stronger effect = higher value.
Assay [7] in a line: 384-well plate pilot, post-Golgi transport modulator project, inhibition of yeast transport mutant growth (AID 636; in the data active = inhibition above about 31%). The following applies: absorbance 615 nm, about 18 h, stronger effect = higher value.
A short description of assay [8]: growth suppression of yeast trafficking mutant, preliminary HTS, modulators of trafficking downstream of Golgi apparatus project, 1536-format plate, OD 615 nm (AID 637; in the data active = inhibition above about 30%). The following applies: yeast transport mutant growth, absorbance 615 nm, 18 h; stronger effect = higher value.
Setting [9] is: H69AR cells + 2 uM doxorubicin, measured here: viability with 2 uM doxorubicin, stronger effect = lower value.
Setting [10] is: H69AR cells, compound alone cytotoxicity.

Calls of active or inactive are those of the source.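 The calls were made as follows, unless noted: active = Her2 level under about 52% in both replicate screens, with viability over 70% of control (limit read from the data); inconclusive = Her2 under the limit in one screen only, or viability under 70%; inactive = Her2 level above the set limit.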

Receptor tyrosine-protein kinase erbB-2 (Homo sapiens), sequence (P04626 whole entry, looked up): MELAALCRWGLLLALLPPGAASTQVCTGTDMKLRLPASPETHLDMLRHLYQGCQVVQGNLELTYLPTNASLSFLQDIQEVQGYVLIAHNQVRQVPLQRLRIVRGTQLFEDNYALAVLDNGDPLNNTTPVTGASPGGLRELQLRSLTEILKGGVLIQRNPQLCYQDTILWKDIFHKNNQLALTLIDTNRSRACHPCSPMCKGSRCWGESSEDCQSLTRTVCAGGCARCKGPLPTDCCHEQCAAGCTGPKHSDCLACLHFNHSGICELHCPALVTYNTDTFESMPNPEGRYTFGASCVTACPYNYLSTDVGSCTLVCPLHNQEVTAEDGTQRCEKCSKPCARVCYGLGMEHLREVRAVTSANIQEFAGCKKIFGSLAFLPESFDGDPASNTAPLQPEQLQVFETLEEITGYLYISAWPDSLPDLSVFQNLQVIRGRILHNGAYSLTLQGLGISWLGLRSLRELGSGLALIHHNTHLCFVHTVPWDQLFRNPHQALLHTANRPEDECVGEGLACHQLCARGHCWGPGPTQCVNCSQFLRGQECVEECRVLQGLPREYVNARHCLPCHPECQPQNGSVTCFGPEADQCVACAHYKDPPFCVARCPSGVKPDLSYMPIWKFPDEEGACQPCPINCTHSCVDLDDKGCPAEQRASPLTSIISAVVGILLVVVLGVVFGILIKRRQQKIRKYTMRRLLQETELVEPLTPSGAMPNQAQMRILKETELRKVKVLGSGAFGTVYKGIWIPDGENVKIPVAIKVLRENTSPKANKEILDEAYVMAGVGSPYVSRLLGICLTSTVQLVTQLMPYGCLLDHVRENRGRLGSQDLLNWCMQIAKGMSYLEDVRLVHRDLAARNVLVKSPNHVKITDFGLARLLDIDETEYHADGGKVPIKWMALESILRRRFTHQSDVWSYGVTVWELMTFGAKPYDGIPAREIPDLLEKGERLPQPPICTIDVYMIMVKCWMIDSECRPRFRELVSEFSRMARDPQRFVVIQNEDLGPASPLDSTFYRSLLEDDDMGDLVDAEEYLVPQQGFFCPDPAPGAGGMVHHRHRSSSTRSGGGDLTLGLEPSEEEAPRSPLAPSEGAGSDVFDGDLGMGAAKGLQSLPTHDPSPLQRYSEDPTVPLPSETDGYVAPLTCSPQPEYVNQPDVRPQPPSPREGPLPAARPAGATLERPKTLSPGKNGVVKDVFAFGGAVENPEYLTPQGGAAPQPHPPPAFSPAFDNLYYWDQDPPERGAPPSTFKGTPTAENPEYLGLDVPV

Consider `O=C(CCn1c(=O)sc2ccccc21)NC1=NCCS1`, for which the viability (as a rule, a read-out of living cells in per cent, often relative to untreated cells) is 84% in assay [1]; 84% (inactive) in assay [3]; 94.6% (inactive) in assay [4]; 91.6% (inactive) in assay [5]; 86.9% in assay [6] (setting [9]); 91.6% in assay [6] (setting [10]). For the same compound, the Her2 level in assay [2] is 96% (inactive). For the same compound, the differential viability (reversal) in assay [6] (H69AR cells + 2 uM doxorubicin) was 4.68% (inactive). Besides, the inhibition (usually the drop in the measured response relative to a control, in per cent) in assay [7] was -1.87% (inactive); in assay [8], -6.72% (inactive).
As for `O=C1CC(C2CCCO2)C(=O)N1Cc1ccccc1` (stereo not given), the viability is 98% in assay [1]; 98% (inactive) in assay [3]; 90.2% (inactive) in assay [4]; 103% (inactive) in assay [5]; 99.4% in assay [6] (setting [9]); 103% in assay [6] (setting [10]). Also, the Her2 level in assay [2] was 94% (inactive). Moreover, the differential viability (reversal) in assay [6] (H69AR cells + 2 uM doxorubicin) is 3.39% (inactive). Moreover, the values for the inhibition in assay [7] and in assay [8] were -6.08% (inactive) and -0.66% (inactive), respectively.
On to `Cc1ccc(NC2=NC(c3ccccc3)n3c(nc(C)cc3=O)N2)cc1` (stereo not given), for which the viability in assay [1] is 86.5%; in assay [3] it was 86.5% (inactive); in assay [4], 93.5% (inactive); in assay [5] it was 88.5% (inactive); in assay [6] (setting [9]) it was 77.2%; in assay [6] (setting [10]), 88.5%. In addition, the Her2 level in assay [2] was 82% (inactive). Further, the differential viability (reversal) in assay [6] (H69AR cells + 2 uM doxorubicin) was 11.3% (inactive). In addition, the inhibition was -2.11% (inactive) in assay [7] and 2.55% (inactive) in assay [8].
For the compound `O=C(CN(c1ccc(F)cc1)S(=O)(=O)c1ccc2c(c1)OCCO2)Nc1ccc2c(c1)OCO2`, the viability was 83% in assay [1]; 83% (inactive) in assay [3]; 91.3% (inactive) in assay [4]; 99.8% (inactive) in assay [5]; 95.2% in assay [6] (setting [9]); 99.8% in assay [6] (setting [10]). Further, the Her2 level in assay [2] was 89.5% (inactive). Besides, the differential viability (reversal) in assay [6] (H69AR cells + 2 uM doxorubicin) is 4.63% (inactive). Further, the inhibition in assay [7] is 0.8% (inactive); in assay [8], 4.03% (inactive).
Take `Cc1ccc(NC(=O)N2CCC(c3nc4c(nnn4Cc4cccc(Cl)c4)c(=O)[nH]3)CC2)cc1`: the viability in assay [1] is 81.5%; in assay [3] it was 81.5% (inactive); in assay [4], 61.8% (inactive); in assay [5] it was 85.2% (inactive); in assay [6] (setting [9]) it was 65.6%; in assay [6] (setting [10]) it was 85.2%. Moreover, the Her2 level in assay [2] is 76.5% (inactive). Also, the differential viability (reversal) in assay [6] (H69AR cells + 2 uM doxorubicin) is 19.6% (inactive). For the same compound, the inhibition in assay [7] was -0.13% (inactive); in assay [8] it was -1.45% (inactive).
Regarding `CCc1nc(C)c(C#N)c2cc(OC)c(OC)cc12`, the viability in assay [1] is 103%; in assay [3] it was 103% (inactive); in assay [4], 77.8% (inactive); in assay [5], 82.4% (inactive); in assay [6] (setting [9]), 74%; in assay [6] (setting [10]), 82.4%. In assay [2], the Her2 level was 90% (inactive). In assay [6] (H69AR cells + 2 uM doxorubicin), the differential viability (reversal) is 8.46% (inactive). For the same compound, the results for the inhibition in assay [7] and in assay [8] were -0.91% (inactive) and 3.93% (inactive), respectively.
Take `CCOc1ccc2nc(SCC(=O)N3CCCCCC3)c(C#N)cc2c1`: the viability in assay [1] was 95%; in assay [3], 95% (inactive); in assay [4], 87.5% (inactive); in assay [5], 86.2% (inactive); in assay [6] (setting [9]), 89.4%; in assay [6] (setting [10]) it was 86.2%. Also, the Her2 level in assay [2] is 82.5% (inactive). Moreover, the differential viability (reversal) in assay [6] (H69AR cells + 2 uM doxorubicin) is -3.21% (inactive). Further, the inhibition in assay [7] was -5.87% (inactive); in assay [8], 3.28% (inactive).
For the compound `O=C(CSc1ncnc2c1cnn2-c1ccccc1)Nc1ccccc1`, the viability in assay [1] is 96%; in assay [3], 96% (inactive); in assay [4] it was 63.1% (inactive); in assay [5], 79.7% (inactive); in assay [6] (setting [9]), 72.2%; in assay [6] (setting [10]), 79.7%. In addition, the Her2 level in assay [2] is 88% (inactive). In addition, the differential viability (reversal) in assay [6] (H69AR cells + 2 uM doxorubicin) was 7.43% (inactive). Also, the values for the inhibition in assay [7] and in assay [8] were -7.95% (inactive) and 2.22% (inactive), respectively.
As for `O=C(Nc1ccc(N2C(=O)C3C4C=CC(C4)C3C2=O)cc1)Nc1cccnc1` (stereo not given), the viability in assay [1] is 108%; in assay [3], 108% (inactive); in assay [4] it was 75.3% (inactive); in assay [5], 86% (inactive); in assay [6] (setting [9]), 86.1%; in assay [6] (setting [10]), 86%. Besides, the Her2 level in assay [2] was 83% (inactive). In addition, the differential viability (reversal) in assay [6] (H69AR cells + 2 uM doxorubicin) was -0.065% (inactive). Further, the values for the inhibition in assay [7] and in assay [8] were -3.29% (inactive) and -1.33% (inactive), respectively.
Regarding `O=C(Nc1ccccc1)N(CCN1CCOCC1)Cc1ccccc1F`, the viability is 106% in assay [1]; 106% (inactive) in assay [3]; 92.2% (inactive) in assay [4]; 92.3% (inactive) in assay [5]; 108% in assay [6] (setting [9]); 92.3% in assay [6] (setting [10]). Moreover, in assay [2], the Her2 level was 103% (inactive). Moreover, in assay [6] (H69AR cells + 2 uM doxorubicin), the differential viability (reversal) was -16% (inactive). For the same compound, the inhibition in assay [7] was 2.11% (inactive); in assay [8] it was 1.64% (inactive).
Take `Cc1nn(-c2ccc(F)cc2)c2sc(C(=O)OCC(=O)N3CCC(C)CC3)cc12`: the viability in assay [1] was 93%; in assay [3] it was 93% (inactive); in assay [4] it was 76.8% (inactive); in assay [5], 102% (inactive); in assay [6] (setting [9]), 92.6%; in assay [6] (setting [10]), 102%. Besides, the Her2 level in assay [2] was 102% (inactive). The differential viability (reversal) in assay [6] (H69AR cells + 2 uM doxorubicin) is 9.16% (inactive). Besides, the inhibition in assay [7] was -3.87% (inactive); in assay [8], -5.81% (inactive).
`CSc1nc(C)cc(OCC(=O)N2CCOCC2)n1`: the viability in assay [1] was 130%; in assay [3], 130% (inactive); in assay [4], 99.2% (inactive); in assay [5] it was 92.7% (inactive); in assay [6] (setting [9]), 90.2%; in assay [6] (setting [10]) it was 92.7%. The Her2 level in assay [2] was 112% (inactive). Further, the differential viability (reversal) in assay [6] (H69AR cells + 2 uM doxorubicin) is 2.54% (inactive). Moreover, the values for the inhibition in assay [7] and in assay [8] were -4.81% (inactive) and 5% (inactive), respectively.
Regarding `Cc1cc(C)n2nc3nc(N4CCCCC4)nc(-c4ccco4)c3c2n1`, the viability was 81.5% in assay [1]; 81.5% (inactive) in assay [3]; 79.5% (inactive) in assay [4]; 80.2% (inactive) in assay [5]; 82.8% in assay [6] (setting [9]); 80.2% in assay [6] (setting [10]). For the same compound, in assay [2], the Her2 level was 81% (inactive). The differential viability (reversal) in assay [6] (H69AR cells + 2 uM doxorubicin) was -2.63% (inactive). Besides, the inhibition in assay [7] was -4.53% (inactive); in assay [8], -5.16% (inactive).
For the compound `COc1ccc2[nH]c(=O)c(CN(Cc3cccs3)S(=O)(=O)c3cccc4nsnc34)cc2c1`, the viability is 96.5% in assay [1]; 96.5% (inactive) in assay [3]; 59.2% (inactive) in assay [4]; 5.33% (active) in assay [5]; 5.45% in assay [6] (setting [9]); 5.33% in assay [6] (setting [10]). The Her2 level in assay [2] was 80% (inactive). Besides, the differential viability (reversal) in assay [6] (H69AR cells + 2 uM doxorubicin) was -0.125% (inactive). In addition, the inhibition in assay [7] was -6.44% (inactive); in assay [8] it was 1.43% (inactive).
